Laboratory results published in ChEMBL document CHEMBL1143721, “Bioactive polyketides from Peperomia duclouxii” (J Nat Prod, 2007).
Converted amounts (≈) assume the structure as drawn.

Assays:
[1] = tested on: HepG2; experiment: Growth inhibition of HepG2 cells; format: functional, cell-based; conditions: Homo sapiens
In short: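 HepG2 cells kept in D-MEM with 10% FBS and 80 µg/mL kanamycin. Growth inhibition measured, IC50 taken as the concentration giving 50% growth inhibition, reported in µg/mL.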

[2] = tested on: WI-38 VA13; experiment: Growth inhibition of VA13 cells; format: functional, cell-based; conditions: Homo sapiens
In short: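 VA-13 malignant lung tumor cells kept in RITC 80-7 medium with 10% FBS and 80 µg/mL kanamycin. Growth inhibition measured, IC50 taken as the concentration giving 50% growth inhibition, reported in µg/mL.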

[3] = tested on: WI-38; experiment: Growth inhibition of WI38 cells; format: functional, cell-based; conditions: Homo sapiens
[4] = tested on: A549; experiment: Inhibition of IL-1-alpha-stimulated ICAM1 expression in human A549 cells; format: functional, cell-based
In short: (§1)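 A549 human lung carcinoma cells grown in RPMI 1640 with heat-inactivated 10% FBS, penicillin G and streptomycin. ICAM-1 induced with recombinant IL-1α or TNF-α. Cell-surface ICAM-1 detected with mouse anti-human ICAM-1 antibody C167 and peroxidase-conjugated goat anti-mouse IgG. Viability checked in parallel by MTT assay.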

[5] = tested on: A549; experiment: Inhibition of TNF-alpha-stimulated ICAM1 expression in human A549 cells; format: functional, cell-based; in short: as §1
[6] = tested on: MDR; experiment: Effect on calcein accumulation in MDR 2780AD cells at 2.5 ug/mL relative to control; format: functional, Homo sapiens
In short: (§2)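 Multidrug-resistant human ovarian cancer 2780AD (AD10) cells grown in RPMI-1640 with 10% FBS and 80 µg/mL kanamycin. Cells are exposed to test agent at 0.25, 2.5 and 25 µg/mL. Calcein formed from calcein AM by endogenous esterase is read as fluorescence per well, mean of triplicates. Results are given as % of untreated control, or relative to verapamil at the same concentration.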

[7] = tested on: MDR; experiment: Effect on calcein accumulation in MDR 2780AD cells at 25 ug/mL relative to control; format: functional, Homo sapiens; in short: as §2
[8] = tested on: MDR; experiment: Effect on calcein accumulation in MDR 2780AD cells at 0.25 ug/mL relative to control; format: functional, Homo sapiens; in short: as §2
[9] = tested on: MDR; experiment: Effect on calcein accumulation in MDR 2780AD cells at 0.25 ug/mL relative to verapamil; format: functional, Homo sapiens; in short: as §2
[10] = tested on: MDR; experiment: Effect on calcein accumulation in MDR 2780AD cells at 25 ug/mL relative to verapamil; format: functional, Homo sapiens; in short: as §2
[11] = tested on: MDR; experiment: Effect on calcein accumulation in MDR 2780AD cells at 2.5 ug/mL relative to verapamil; format: functional, Homo sapiens; in short: as §2

How did the IC50 [1] turn out when `COc1cc(/C=C/C(=O)NCCc2ccc(O)c(OC)c2)ccc1O` was run?
Its IC50 is over 20 µg/mL.

And the IC50 [2]?
Its IC50 is over 20 µg/mL.

And the IC50 [3]?
The IC50 was over 20 µg/mL.

Which IC50 [4] does the source give for `O=C(CCCCCCCCCCCCc1ccc2c(c1)OCO2)C1=C(O)CCC(O)C1=O` (stereo not given) here?
The IC50 was 43.3 µg/mL (≈ 97.4 µM).

What about the IC50 [5] of the same molecule?
The IC50 was 27.2 µg/mL (≈ 61.2 µM).

For `O=C1CCCC2=C1[C@H](O)C[C@H](CCCCCCCCCCCCc1ccc3c(c1)OCO3)O2`, which IC50 [1] is on record?
The IC50 was 18.2 µg/mL (≈ 39.9 µM).

And the IC50 [2]?
The IC50 was over 20 µg/mL.

And the IC50 [4]?
Its IC50 is 65.2 µg/mL (≈ 143 µM).

And the IC50 [5]?
Its IC50 is 48.8 µg/mL (≈ 107 µM).

And the IC50 [3]?
Its IC50 is over 20 µg/mL.

Which Activity [6] does the source give for `COc1ccc(CCN(C)CCCC(C#N)(c2ccc(OC)c(OC)c2)C(C)C)cc1OC` (stereo not given) here?
The Activity was 114%.

What about the Activity [7] of the same molecule?
The Activity was 138%.

What about the Activity [8] of the same molecule?
Its Activity is 114%.

Which results are given for `COc1cccc2c1C(=O)c1c(O)c3c(c(O)c1C2=O)C[C@@](O)(C(=O)CO)C[C@@H]3O[C@H]1C[C@H](N)[C@H](O)[C@H](C)O1` [DOXORUBICIN]?
IC50 [1]: 0.41 µg/mL (≈ 0.754 µM); IC50 [2]: 0.39 µg/mL (≈ 0.718 µM)

For `CC1(C)C[C@H](O)C[C@@]2(C)OC(=O)C=C12` [LOLIOLIDE], which IC50 [1] is on record?
Its IC50 is over 20 µg/mL.

And the IC50 [2]?
Its IC50 is over 20 µg/mL.

What about the IC50 [3] of the same molecule?
The IC50 was over 20 µg/mL.

Which IC50 [1] does the source give for `COc1cc(/C=C/C(=O)NCCc2ccc(O)c(O)c2)ccc1O` [N-TRANS-FERULOYLDOPAMINE] here?
The IC50 was over 20 µg/mL.

What about the IC50 [2] of the same molecule?
Its IC50 is over 20 µg/mL.

And the IC50 [3]?
Its IC50 is over 20 µg/mL.

With `O=C(CCCCCCCCCCCCc1ccccc1)C1=C(O)CCC(O)C1=O` (stereo not given) [OLEIFERINONE] as the molecule, how does the IC50 [1] read?
The IC50 was 9.2 µg/mL (≈ 23 µM).

And the IC50 [2]?
The IC50 was 5.8 µg/mL (≈ 14.5 µM).

What about the IC50 [4] of the same molecule?
Its IC50 is 36.8 µg/mL (≈ 91.9 µM).

What about the IC50 [5] of the same molecule?
The IC50 was 22.9 µg/mL (≈ 57.2 µM).

And the IC50 [3]?
The IC50 was 9.6 µg/mL (≈ 24 µM).

For `CC(=O)O[C@H]1C(=O)[C@@]2(C)[C@H]([C@H](OC(=O)c3ccccc3)[C@]3(O)C[C@H](OC(=O)[C@H](O)[C@@H](NC(=O)c4ccccc4)c4ccccc4)C(C)=C1C3(C)C)[C@]1(OC(C)=O)CO[C@@H]1C[C@@H]2O` [PACLITAXEL], which IC50 [1] is on record?
Its IC50 is 0.69 µg/mL (≈ 0.808 µM).

What about the IC50 [3] of the same molecule?
The IC50 was 0.05 µg/mL (≈ 0.0586 µM).

Which results are given for `CC(C)CNC(=O)/C=C/CCCCc1ccc2c(c1)OCO2` [PIPERCALLOSIDINE]?
IC50 [1]: > 20 µg/mL; IC50 [2]: > 20 µg/mL; IC50 [3]: > 20 µg/mL

What does the source list for `C=C(C)[C@@H]1CCC(=C)[C@H](O)CCC(=C)[C@@H](O)C1` [SINUGIBBERODIOL]?
Activity [9]: 100%; Activity [6]: 137%; Activity [10]: 116%; Activity [7]: 160%; Activity [11]: 120%; Activity [8]: 113%

What does the source list for `O=C(CCCCCCCCCCCCCCc1ccc2c(c1)OCO2)C1=C(O)CCC(O)C1=O` (stereo not given) [SURINONE A]?
IC50 [1]: 7.4 µg/mL (≈ 15.7 µM); IC50 [2]: 4.4 µg/mL (≈ 9.31 µM); IC50 [4]: 51.4 µg/mL (≈ 109 µM); IC50 [5]: 33.5 µg/mL (≈ 70.9 µM); IC50 [3]: 8.6 µg/mL (≈ 18.2 µM)

Which IC50 [1] does the source give for `COc1cc(/C=C/C(=O)NCCc2ccc(O)cc2)cc(OC)c1O` [TRANS-N-SINAPOYLTYRAMINE] here?
The IC50 was over 20 µg/mL.

What about the IC50 [2] of the same molecule?
The IC50 was over 20 µg/mL.

What about the IC50 [3] of the same molecule?
Its IC50 is over 20 µg/mL.
